Reference: ChEMBL document CHEMBL1121570, “3-(4-Piperidinylalkyl)indoles, selective inhibitors of neuronal 5-hydroxytryptamine uptake” (J Med Chem, 1980)
Active and inactive are the calls of the source. No cut-off for these calls is given here.

What was measured:
[1] = tested on: Mus musculus; test: Potentiation of 5-HTP in mouse after subcutaneous administration.; format: functional, organism-based
How it was run: (§1)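 Mice in groups of eight received L-5-HTP 100 mg/kg ip in 0.9% NaCl. Drug was given sc 30 min after 5-HTP. Tremor was rated at 75 min (0 none, 1 moderate, 2 severe). ED50 is the dose giving a mean score of 1, derived from the group global scores.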

[2] = tested on: Rattus norvegicus; test: Antagonism of tetrabenazine ptosis in rat after oral administration.; format: functional, organism-based
How it was run: (§2)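 Rats dosed orally 0.5 h before tetrabenazine (10 mg/kg, sc). Ptosis scored present or absent 1 h later. ED50 taken as the dose preventing ptosis in 50% of animals.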

[3] = target: Sodium-dependent serotonin transporter (Homo sapiens, UniProt P31645); format: functional, organism-based
Sequence of Sodium-dependent serotonin transporter (Homo sapiens, UniProt P31645) (P31645 whole entry): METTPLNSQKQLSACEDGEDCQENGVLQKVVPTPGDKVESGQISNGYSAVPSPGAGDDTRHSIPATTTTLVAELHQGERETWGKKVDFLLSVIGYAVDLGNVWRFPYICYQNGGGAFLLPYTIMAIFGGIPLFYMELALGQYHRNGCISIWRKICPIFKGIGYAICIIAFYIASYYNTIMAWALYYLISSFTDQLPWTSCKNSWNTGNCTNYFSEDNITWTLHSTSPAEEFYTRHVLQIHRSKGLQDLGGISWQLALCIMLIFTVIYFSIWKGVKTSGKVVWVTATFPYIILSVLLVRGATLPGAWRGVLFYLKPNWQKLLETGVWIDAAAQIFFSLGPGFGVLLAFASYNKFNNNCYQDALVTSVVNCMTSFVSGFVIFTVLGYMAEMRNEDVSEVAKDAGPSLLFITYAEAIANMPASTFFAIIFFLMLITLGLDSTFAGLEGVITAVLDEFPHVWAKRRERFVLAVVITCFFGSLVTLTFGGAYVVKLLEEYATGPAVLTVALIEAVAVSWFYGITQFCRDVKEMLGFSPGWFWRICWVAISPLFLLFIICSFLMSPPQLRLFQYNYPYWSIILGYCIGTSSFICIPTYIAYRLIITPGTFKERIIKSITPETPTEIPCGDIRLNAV

[4] = target: Sodium-dependent serotonin transporter (Rattus norvegicus, UniProt P31652); test: Inhibition of uptake of 5-HT in rat brain cortex; format: functional, tissue-based
Sequence of Sodium-dependent serotonin transporter (Rattus norvegicus, UniProt P31652) (P31652 whole entry): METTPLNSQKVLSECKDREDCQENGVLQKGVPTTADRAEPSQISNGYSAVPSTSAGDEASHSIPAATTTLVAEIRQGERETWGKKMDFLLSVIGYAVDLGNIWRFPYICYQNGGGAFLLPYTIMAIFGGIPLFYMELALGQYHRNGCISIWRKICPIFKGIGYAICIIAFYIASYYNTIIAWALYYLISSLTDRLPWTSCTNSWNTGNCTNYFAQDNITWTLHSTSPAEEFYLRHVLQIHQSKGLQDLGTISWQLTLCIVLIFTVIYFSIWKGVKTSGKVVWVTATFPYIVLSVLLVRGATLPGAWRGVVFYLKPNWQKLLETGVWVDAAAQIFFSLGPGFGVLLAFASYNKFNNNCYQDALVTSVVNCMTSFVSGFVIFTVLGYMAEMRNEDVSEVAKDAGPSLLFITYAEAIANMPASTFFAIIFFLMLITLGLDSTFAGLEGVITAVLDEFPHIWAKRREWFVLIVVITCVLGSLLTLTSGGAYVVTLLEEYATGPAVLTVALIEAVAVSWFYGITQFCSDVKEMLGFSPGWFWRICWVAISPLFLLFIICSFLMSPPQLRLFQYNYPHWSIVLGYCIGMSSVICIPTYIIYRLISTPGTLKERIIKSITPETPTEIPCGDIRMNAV

[5] = target: Sodium-dependent dopamine transporter (Rattus norvegicus, UniProt P23977); test: Inhibition of uptake of dopamine (DA) rat brain striatum; format: functional, tissue-based
Sequence of Sodium-dependent dopamine transporter (P23977 whole entry): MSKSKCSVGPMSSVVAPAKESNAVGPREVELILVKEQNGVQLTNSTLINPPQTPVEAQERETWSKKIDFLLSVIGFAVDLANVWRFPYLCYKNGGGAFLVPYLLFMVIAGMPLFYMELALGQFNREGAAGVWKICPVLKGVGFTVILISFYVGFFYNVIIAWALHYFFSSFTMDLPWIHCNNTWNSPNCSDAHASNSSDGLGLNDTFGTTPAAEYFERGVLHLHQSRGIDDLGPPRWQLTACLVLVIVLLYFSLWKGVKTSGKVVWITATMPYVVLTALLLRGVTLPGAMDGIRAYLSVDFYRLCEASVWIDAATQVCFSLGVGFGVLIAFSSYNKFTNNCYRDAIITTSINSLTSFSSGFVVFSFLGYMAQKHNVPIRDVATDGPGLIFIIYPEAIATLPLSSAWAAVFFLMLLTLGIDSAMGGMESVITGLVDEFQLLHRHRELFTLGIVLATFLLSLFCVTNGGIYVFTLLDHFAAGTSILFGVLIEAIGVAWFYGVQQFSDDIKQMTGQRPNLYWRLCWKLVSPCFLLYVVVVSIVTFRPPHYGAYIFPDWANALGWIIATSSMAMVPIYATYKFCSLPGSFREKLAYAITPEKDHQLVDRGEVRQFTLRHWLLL
How it was run: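 Brain synaptosomes from immature female rats (19-21 days) were incubated 5 min at 37 °C with labelled amine at 10⁻⁷ M. Four to six drug concentrations were run in duplicate. IC50 is the concentration inhibiting uptake by 50%.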

[6] = target: Norepinephrine transporter (Rattus norvegicus, UniProt Q9WTR4); test: Inhibition of uptake of noradrenaline in rat brain hypothalamus; format: functional, tissue-based
Sequence of Norepinephrine transporter (Q9WTR4 whole entry): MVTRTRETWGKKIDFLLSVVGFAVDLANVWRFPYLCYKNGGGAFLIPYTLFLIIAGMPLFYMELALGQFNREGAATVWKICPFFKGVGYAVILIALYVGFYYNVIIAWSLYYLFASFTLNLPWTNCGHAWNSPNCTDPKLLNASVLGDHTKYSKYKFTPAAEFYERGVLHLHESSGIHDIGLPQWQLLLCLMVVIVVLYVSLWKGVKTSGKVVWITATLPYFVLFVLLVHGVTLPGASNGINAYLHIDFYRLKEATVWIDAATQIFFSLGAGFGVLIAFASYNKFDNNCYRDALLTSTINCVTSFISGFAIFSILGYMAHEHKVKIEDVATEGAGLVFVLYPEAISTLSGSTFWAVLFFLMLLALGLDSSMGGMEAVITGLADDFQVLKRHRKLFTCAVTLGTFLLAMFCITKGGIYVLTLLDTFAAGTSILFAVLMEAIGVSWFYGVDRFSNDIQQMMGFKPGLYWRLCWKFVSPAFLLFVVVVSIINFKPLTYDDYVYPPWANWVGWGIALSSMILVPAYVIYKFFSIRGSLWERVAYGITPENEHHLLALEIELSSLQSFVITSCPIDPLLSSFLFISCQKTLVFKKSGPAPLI
How it was run: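 Brain synaptosomes from immature female rats (19-21 days) were incubated 5 min at 37 °C with labelled amine at 10⁻⁷ M. Four to six drug concentrations were run in duplicate.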

[7] = tested on: Mus musculus; test: Compound was tested for potentiation of 5-HTP in mouse after subcutaneous administration; format: functional; conditions: sc; how it was run: as §1
[8] = tested on: Rattus norvegicus; test: Antagonism of tetrabenazine ptosis in rat after oral administration; format: functional; how it was run: as §2
[9] = tested on: Mus musculus; test: Compound was tested for potentiation of 5-HTP in mouse after subcutaneous administration; Inactive at the dose 3 mg/kg; format: functional, organism-based; parameters: dose 3 mg/kg; how it was run: as §1
[10] = tested on: Rattus norvegicus; test: Antagonism of tetrabenazine ptosis in rat after oral administration; Inactive at the dose 10 mg/kg; format: functional, organism-based; parameters: dose 10 mg/kg; how it was run: as §2
[11] = tested on: Mus musculus; test: Compound was tested for potentiation of 5-HTP in mouse after subcutaneous administration; Inactive at 25 mg/kg; format: functional, organism-based; parameters: dose 25 mg/kg; how it was run: as §1

Compound	ED50 [1]	AD50 [2]	IC50 [3]	IC50 [4]	IC50 [5]	IC50 [6]	ED50 [7]	AD50 [8]	ED50 [9]	AD50 [10]	ED50 [11]
Oc1ccc2[nH]cc(CCC3CCNCC3)c2c1	inactive	inactive	0.02 µM	0.6 µM	2.7 µM	1 µM	–	–	–	–	–
c1ccc2c(CCC3CCNCC3)c[nH]c2c1 [INDALPINE]	–	–	0.03 µM	0.01 µM	18 µM	1.6 µM	4 mg/kg	–	–	–	–
COc1ccc2[nH]cc(CCC3CCNCC3)c2c1	inactive	inactive	> 1 µM	0.14 µM	20 µM	3 µM	–	–	–	–	–
O=C(O)/C=C/C(=O)O.c1ccc(-n2cc(CCC3CCNCC3)c3ccccc32)cc1	inactive	–	> 1 µM	1 µM	20 µM	0.4 µM	–	> 100 mg/kg	–	–	–
Oc1ccc2c(CCC3CCNCC3)c[nH]c2c1	inactive	inactive	> 1 µM	1.5 µM	0.15 µM	0.6 µM	–	–	–	–	–
Fc1ccc2[nH]cc(CC3CCNCC3)c2c1	–	–	0.17 µM	–	7 µM	1 µM	32 mg/kg	100 mg/kg	–	–	–
Cc1[nH]c2ccccc2c1CCC1CCNCC1	inactive	–	> 1 µM	2.5 µM	23 µM	6.5 µM	–	>100 mg/kg	–	–	–
COc1ccc2[nH]cc(CC3CCNCC3)c2c1	inactive	inactive	> 1 µM	1 µM	> 100 µM	9 µM	–	–	–	–	–
c1ccc(-c2[nH]c3ccccc3c2CCC2CCNCC2)cc1	inactive	inactive	> 1 µM	2.2 µM	3.5 µM	1.5 µM	–	–	–	–	–
Clc1ccc2[nH]cc(CC3CCNCC3)c2c1	–	–	> 1 µM	0.7 µM	12 µM	1.8 µM	–	–	inactive	inactive	–
Cn1cc(CCC2CCNCC2)c2ccccc21	–	inactive	0.4 µM	0.4 µM	30 µM	1.3 µM	–	–	–	–	inactive
Clc1ccc2[nH]cc(CCC3CCNCC3)c2c1	inactive	inactive	0.22 µM	0.13 µM	1.5 µM	0.65 µM	–	–	–	–	–
CN1CCC(CCc2cn(C)c3ccccc23)CC1	inactive	inactive	> 1 µM	1.7 µM	> 100 µM	> 10 µM	–	–	–	–	–
CN1CCC(CCc2c[nH]c3ccccc23)CC1	inactive	inactive	> 1 µM	0.45 µM	6.5 µM	40 µM	–	–	–	–	–
c1ccc2c(CCCC3CCNCC3)c[nH]c2c1	–	–	0.06 µM	0.04 µM	3 µM	0.5 µM	8 mg/kg	56 mg/kg	–	–	–
Brc1ccc2[nH]cc(CC3CCNCC3)c2c1	–	–	1 µM	0.7 µM	8 µM	0.6 µM	–	10 mg/kg	inactive	–	–
c1ccc2c(CC3CCNCC3)c[nH]c2c1	–	inactive	0.55 µM	0.05 µM	20 µM	1.5 µM	10 mg/kg	–	–	–	–
c1ccc(Cn2cc(CCC3CCNCC3)c3ccccc32)cc1	inactive	inactive	> 1 µM	1.9 µM	0.3 µM	5 µM	–	–	–	–	–
CN(C)CCCN1c2ccccc2CCc2ccc(Cl)cc21 [CLOMIPRAMINE]	–	–	–	–	1 µM	–	6.5 mg/kg	45 mg/kg	–	–	–
